Measured values: ChEMBL document CHEMBL4251758, “Small Molecule Inhibition of MicroRNA miR-21 Rescues Chemosensitivity of Renal-Cell Carcinoma to Topotecan” (J Med Chem, 2018)
pEC50, pIC50: −log10 of the molar value. Calls of active or inactive are those of the source. The rule behind the calls is not given here.

Assays:
microRNA 21 [1] = assay: Inhibition of miR-21 RNA in human HeLa cells harboring miR-21 binding sequence in 3'-UTR of firefly luciferase gene assessed as increase in luciferase expression incubated for 48 hrs by Bright-Glo luciferase reporter gene assay relative to control; type: cell-based
Summary of the method: (§1)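 HeLa-miR21-Luc stable line (miR-21 site in the firefly luciferase 3′-UTR), 1000 cells per well. Compound or DMSO (0.1% final) added after overnight attachment, in triplicate, for 48 h. Bright-Glo luminescence was normalized to XTT viability (450 nm) and expressed as fold change relative to DMSO. At least three independent experiments.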

microRNA 21 [2] = assay: Inhibition of miR-21 RNA in human HeLa cells harboring miR-21 binding sequence in 3'-UTR of firefly luciferase gene assessed as increase in luciferase expression incubated for 48 hrs by Bright-Glo luciferase reporter gene assay; type: cell-based; summary of the method: as §1
[3] = target: Luciferin 4-monooxygenase (Photinus pyralis) (UniProt P08659); assay: Inhibition of firefly luciferase activity up to 50 uM
[4] = Inhibition of miR-125b RNA (unknown origin) transfected in human PC3 cells at 10 uM after 48 hrs by Bright-Glo luciferase reporter gene assay; type: cell-based
HeLa = assay: Inhibition of miR-182 RNA (unknown origin) transfected in human HeLa cells at 10 uM after 48 hrs by Bright-Glo luciferase reporter gene assay; type: cell-based
[5] = Inhibition of miR-221 RNA (unknown origin) transfected in human PC3 cells at 10 uM after 48 hrs by Bright-Glo luciferase reporter gene assay; type: cell-based
SK-OV-3 = assay: Decrease in mature miR-21 expression levels in human SKOV3 cells at 10 uM after 48 hrs by qRT-PCR analysis; type: functional, cell-based
microRNA 21 [6] = assay: Inhibition of promoter activity of miR-21 RNA (unknown origin) transfected in human HeLa cells at 10 uM after 48 hrs by Bright-Glo luciferase reporter gene assay; type: cell-based
Summary of the method: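 HeLa cells, 10,000 per well, treated after overnight attachment with 10 μM compound or DMSO (0.1% final) in triplicate for 48 h. Cells were then transfected for 3 h with 100 ng pGL4-miR21P (miR-21 promoter driving firefly luciferase) or empty pGL4.10. Medium was replaced with compound-containing medium for a further 24 h, followed by Bright-Glo luminescence read.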

[7] = Stabilization of pre-miR-21 RNA (unknown origin) assessed as increase in melting temperature at 10 uM by UV-spectrophotometric analysis
Summary of the method: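 Melting-curve analysis of precursor miR-21 RNA run with test compound, with DMSO as the reference condition and tobramycin (10 μM) as a positive control for RNA binding and stabilisation. Read-out is the shift in melting temperature of pre-miR-21 relative to the DMSO sample.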

MIA PaCa-2 = assay: Cytotoxicity against human MIAPaCa2 cells after 72 hrs by XTT assay; type: functional, cell-based; details: MIA PaCa-2, 72 h
Summary of the method: (§2)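 Cells seeded at 500 per well, incubated overnight, then exposed to increasing compound concentrations (0.1% DMSO final, DMSO control) in triplicate for 72 h. Activated XTT added; absorbance read at 450 nm with 630 nm background at start and after 4 h at 37 °C, 5% CO2. Change normalized to DMSO as % viability; IC50 from variable-slope sigmoidal fit; three independent measurements.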

A 172 = assay: Cytotoxicity against human A172 cells after 72 hrs by XTT assay; type: functional, cell-based; details: A 172, 72 h; summary of the method: as §2
U-87 MG = assay: Cytotoxicity against human U87 cells after 72 hrs by XTT assay; type: functional, cell-based, U-87MG ATCC; summary of the method: as §2
A498 [8] = assay: Cytotoxicity against human A498 cells after 72 hrs by XTT assay; type: functional, cell-based; details: A498, 72 h; summary of the method: as §2
HCT-116 = assay: Cytotoxicity against human HCT116 cells after 72 hrs by XTT assay; type: functional, cell-based; details: HCT-116, 72 h; summary of the method: as §2
microRNA 21 [9] = assay: Inhibition of miR-21 RNA in human A498 cells assessed as potentiation of topotecan-induced cytotoxicity after 72 hrs by XTT assay; type: cell-based
Summary of the method: (§3)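 The chemotherapeutic agent (topotecan) was titrated while the miR-21 inhibitor was held at a fixed concentration, 0.1% DMSO final, in triplicate. Cells were seeded at 500 per well and treated after overnight attachment. After 72 h, XTT was read at 450 nm (630 nm background) at start and after 4 h. Signal normalized to DMSO; IC50 from variable-slope sigmoidal fit.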

microRNA 21 [10] = assay: Inhibition of miR-21 RNA in human A498 cells assessed as potentiation of topotecan-induced inhibition of colony formation by measuring topotecan IC50 at 10 uM after 2 weeks by crystal violet staining-based microscopic analysis (reference value: 2 uM); type: cell-based
Summary of the method: (§4)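 A498 cells, 10,000 per well, seeded in 0.45% low-melt agarose in DMEM over a 0.7% agarose base layer, containing increasing compound concentrations or DMSO (0.1% final), in triplicate. For combinations, the inhibitor was held at 10 μM. After 2 weeks, colonies were stained with 0.1% crystal violet and imaged by z-stack microscopy. Colony counts were normalized to DMSO; IC50 from sigmoidal fit.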

A498 [11] = assay: Induction of apoptosis in human A498 cells assessed as increase in caspase-3/7 activity at 10 uM after 24 hrs by Caspase-Glo 3/7 assay relative to control; type: functional
Summary of the method: (§5)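 A498 cells, 10,000 per well, treated after overnight attachment for 24 h with DMSO (0.1%), 400 nM topotecan, 10 μM inhibitor, or topotecan plus inhibitor at those levels. Caspase-3/7 activity read by Caspase-Glo 3/7 luminescence and normalized to DMSO. At least three independent experiments; unpaired t test.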

microRNA 21 [12] = assay: Inhibition of miR-21 RNA in human A498 cells assessed as increase in PDCD4 expression at 10 uM after 48 hrs by Western blot analysis relative to control; type: cell-based
Summary of the method: (§6)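 A498 cells, 250,000 per well, treated with 10 μM compound or DMSO (0.1%) for 48 h and lysed in RIPA buffer. Lysates were run on 10% SDS-PAGE, transferred to PVDF, and probed with rabbit anti-PTEN, anti-PDCD4 and anti-GAPDH, then HRP secondary. Chemiluminescence densitometry was normalized to GAPDH, then to DMSO.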

microRNA 21 [13] = assay: Inhibition of miR-21 RNA in human A498 cells assessed as increase in PTEN expression at 10 uM after 48 hrs by Western blot analysis relative to control; type: cell-based; summary of the method: as §6
NIH3T3 = assay: Potentiation of topotecan-induced cytotoxicity in mouse NIH/3T3 cells at 1 to 10 uM after 72 hrs by XTT assay; type: cell-based; details: nih3t3, 72 h; summary of the method: as §3
microRNA 21 [14] = assay: Inhibition of miR-21 RNA in human A498 cells assessed as potentiation of topotecan-induced inhibition of colony formation by measuring reduction in topotecan IC50 at 10 uM after 2 weeks by crystal violet staining-based microscopic analysis relative to topotecan alone; type: cell-based; summary of the method: as §4
microRNA 21 [15] = assay: Inhibition of miR-21 RNA in human A498 cells assessed as potentiation of topotecan-induced apoptosis by measuring increase in caspase-3/7 activity at 10 uM after 24 hrs by Caspase-Glo 3/7 assay relative to topotecan alone; type: cell-based; summary of the method: as §5

Chain of Luciferin 4-monooxygenase (Photinus pyralis) (P08659 whole entry): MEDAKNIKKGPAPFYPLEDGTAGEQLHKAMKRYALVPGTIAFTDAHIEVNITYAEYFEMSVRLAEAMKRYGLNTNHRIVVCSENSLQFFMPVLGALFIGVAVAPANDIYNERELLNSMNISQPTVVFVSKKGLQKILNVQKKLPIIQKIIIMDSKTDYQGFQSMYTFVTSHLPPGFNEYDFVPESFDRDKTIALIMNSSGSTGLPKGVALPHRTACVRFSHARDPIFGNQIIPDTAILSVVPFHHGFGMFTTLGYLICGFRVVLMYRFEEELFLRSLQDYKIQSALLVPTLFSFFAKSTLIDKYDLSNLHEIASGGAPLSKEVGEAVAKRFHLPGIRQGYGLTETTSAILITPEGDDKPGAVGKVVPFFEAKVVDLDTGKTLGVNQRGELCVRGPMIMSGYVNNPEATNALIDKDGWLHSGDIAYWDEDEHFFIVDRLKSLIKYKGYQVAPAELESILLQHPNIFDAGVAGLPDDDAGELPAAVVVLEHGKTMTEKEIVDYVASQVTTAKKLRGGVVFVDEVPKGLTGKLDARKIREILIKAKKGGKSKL

pEC50 (microRNA 21 [2]): 5.28
inhibition [3]: inactive
Activity [7]: inactive
pIC50 (microRNA 21 [10]): 7.13
Compound: C#CCOc1ccc(-c2noc(-c3nnn(-c4cccc(/C(C)=N/O)c4)c3N)n2)cc1
fold change (FC) (microRNA 21 [1]): 12.2
inhibition (microRNA 21 [2]): Dose-dependent effect
inhibition [4]: inactive
inhibition (HeLa): inactive
inhibition [5]: inactive
Activity (SK-OV-3): inactive
inhibition (microRNA 21 [6]): inactive
pIC50 (MIA PaCa-2): 5.17
pIC50 (A 172): 5.34
pIC50 (U-87 MG): 5.48
pIC50 (A498 [8]): < 4.00
pIC50 (HCT-116): 5.23
inhibition (microRNA 21 [9]): Dose-dependent effect
Activity (A498 [11]): 20%
fold change (FC) (microRNA 21 [12]): 9.5
fold change (FC) (microRNA 21 [13]): 1.5
Activity (NIH3T3): Non-Toxic
fold change (FC) (microRNA 21 [14]): 27
fold change (FC) (microRNA 21 [15]): 1.6
